CHT allo act: allosterically activates the human high affinity choline transporter; CHT-expressing cells, membrane potential dye, choline EC20; active compounds read high; LV-AA mutant CHT in HEK293 cells; 0.49% of 310,000 active; B-score at 10 µM; AID 488977;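 active means initial fluorescence not abnormally high and integrated response B-score, plate-corrected, over 3 SD above library mean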
Target sequence (Q9GZV3 whole entry, looked up): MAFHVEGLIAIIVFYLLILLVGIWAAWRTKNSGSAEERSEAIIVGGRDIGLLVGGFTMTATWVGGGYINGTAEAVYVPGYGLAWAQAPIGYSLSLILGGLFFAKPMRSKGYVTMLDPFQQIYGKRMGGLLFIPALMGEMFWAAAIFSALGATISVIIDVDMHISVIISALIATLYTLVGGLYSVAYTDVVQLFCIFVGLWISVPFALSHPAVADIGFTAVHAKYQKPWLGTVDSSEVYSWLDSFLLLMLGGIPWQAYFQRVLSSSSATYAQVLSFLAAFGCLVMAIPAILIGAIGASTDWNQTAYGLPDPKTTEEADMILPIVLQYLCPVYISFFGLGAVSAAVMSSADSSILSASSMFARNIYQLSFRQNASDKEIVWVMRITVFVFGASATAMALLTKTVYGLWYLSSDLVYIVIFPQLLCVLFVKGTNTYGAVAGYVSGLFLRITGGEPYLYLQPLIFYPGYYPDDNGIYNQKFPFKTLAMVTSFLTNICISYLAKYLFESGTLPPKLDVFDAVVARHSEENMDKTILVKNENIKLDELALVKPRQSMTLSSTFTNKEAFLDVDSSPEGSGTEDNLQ
CHT inh: inhibitors of human choline transporter CHT; AID 488975; Q9GZV3; 0.86% of 310,000 active; CHT-expressing cells, membrane potential dye, choline response; active compounds read low; B-score at 10 µM;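 active means B-score over 3 SD under the library average, and starting fluorescence ratio not unusually high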;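 further: choline stimulus applied at its EC90 after an EC20 pre-addition; B-score computed on integrated fluorescence ratio after choline addition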
PolyA inhibitor: inhibitors of polyadenylation in S. cerevisiae; S. cerevisiae SKY197-pL101 polyadenylation reporter, beta-gal luminescence; efflux-impaired pdr1/pdr3 knockout yeast; score 100 = 6 SD above DMSO; activity score, % at 12 µM; 0.02% of 300,000 active;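 active means lowest replicate activity score at least 50, where 100 means six control SD above control mean; inconclusive means lowest score under 50 but half or more replicates reach 50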;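 further: yeast exposed to compound for 9 h at 30 °C; higher score means more reporter readthrough which indicates perturbed polyadenylation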
T cruzi inh: T. cruzi replication inhibition. 1.4% of 300,000 active. inhibition, % (test concentration not listed). T. cruzi beta-gal in NIH3T3, luminescence, 90 h;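 active means mean inhibition across valid replicates above about 55%, limit read from the data; inconclusive means mean below that limit but half or more replicates reach it; inactive means mean below it, under half of replicates reach it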;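 further: signal also drops with host cell toxicity which is not excluded here; 0% = plate median of DMSO wells and 100% = zero luminescence signal; higher percent means less beta-gal luminescence so fewer parasites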
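Assay system: NIH/3T3 host cells with β-galactosidase reporter T. cruzi; input: 5,000 host fibroblasts per well; compound: single 50 nL compound addition per well in DMSO; timing: ≥90 h infection period, 3 h prior cell attachment; measured by: GalScreen β-gal luminescence, detergent lysis, 60 min; evaluation: percent inhibition of parasite-derived β-gal signal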
CHT inh conf: human CHT inhibition, confirmatory screen; AID 493221; CHT-expressing cells, choline membrane potential dye; LV-to-AA substituted CHT, HEK293 cells; shares compounds with CHT inh; CHT activity remaining % of control (active compounds read low), % at 10 µM; 70% of 2,400 active;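 active means choline transporter activity left, mean of duplicates at 10 µM, below buffer-only control mean minus 3 SD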;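 further: depolarization triggered by choline at its EC90 following an EC20 pre-addition; 0% = hemicholinium-3 full block and 100% = buffer-only control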
HEK293 CHT ctr: counter-screen for CHT inhibitors: effect in parental HEK293 cells | AID 493222 | shares compounds with CHT inh | 4% of 2,400 active | membrane potential dye, choline response; active = decrease or increase beyond buffer ±3SD | membrane potential ratio readout (active if shifted either direction beyond buffer ±3SD; no single direction) at 10 µM;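 further: parental cells lack the transporter so any hit is non-specific; ratio is peak minus trough fluorescence over baseline after EC90 choline challenge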
* marks the source's active call; other numbers are inactive results; i = inactive; ? = inconclusive; nt = not tested or not shown. Only some compounds are listed: those with a hit (about 2.6% of all), similar ones and a draw of the others.

SMILES	CHT allo act	CHT inh	PolyA inhibitor	T cruzi inh	CHT inh conf	HEK293 CHT ctr
CC(=O)NS(=O)(=O)c1ccc(NC(=S)NC(=O)Cc2ccccc2)cc1	i	-7.5*	0.0	0.3	i	i
Cc1ccccc1S(=O)(=O)Nc1nc2ccccc2nc1NCCO	i	i	5.1	-9.5	nt	nt
Cc1ccc(CNC(=O)N[C@@H](Cc2ccccc2)C(=O)O)cc1	i	-16.2*	10.1	-1.9	59.9%*	i
CC(OC(=O)c1cc(=O)[nH]c2ccccc12)C(=O)c1ccccc1 (stereo not given)	i	i	-13.7	-3.5	nt	nt
CN(C)C(=S)Oc1ccccc1-c1ccccc1OC(=S)N(C)C	i	i	0.1	-0.9	nt	nt
Cc1ccc(Cn2ncc3c(N4CCOCC4)ncnc32)cc1	i	i	nt	nt	nt	nt
CC(C)N1CCN(Cc2cc(F)ccc2-n2cccn2)CC1CCO (stereo not given)	i	i	-6.5	-6.3	nt	nt
Cc1ccc(C(=O)OCC(=O)NNC(=O)c2cccs2)c(O)c1	i	i	-17.2	-14.0	nt	nt
CCc1cc(CC)c(/C=N/NC(N)=O)c(CC)c1/C=N/NC(N)=O	i	-9.29*	-3.2	-2.7	18.7%*	i
CCCCn1c(SCC(=O)N2CCC(C)CC2)nc2ccsc2c1=O	i	i	-4.4	15.2	60.4%*	i
Cc1nn(C)c(Cl)c1C(=O)NCC(=O)NCc1ccccc1	i	i	24.4	-7.6	nt	nt
CCOc1ccc(C(=O)OC(C)CN2CCN(C)CC2)cc1 (stereo not given)	i	i	3.2	41.8	nt	nt
Cc1cc(SCC(=O)Nc2cccc(S(=O)(=O)NC3=NCCCCC3)c2)c(C)cc1Br	i	-4.96*	-5.5	18.2	i	i
Cc1noc(NC(=O)c2c(-c3c(Cl)cccc3Cl)noc2C)c1[N+](=O)[O-]	i	-6.09*	9.6	-32.1	47.8%*	i
O=C(C[n+]1cc(Br)cc2ccccc21)c1ccc(Br)cc1	i	-5.71*	-16.7	4.6	29.6%*	i
COC(=O)C1=C(C)N(Cc2ccccc2)C(=NCc2cccc(C(F)(F)F)c2)N[C@H]1c1cccc(F)c1	i	i	18.8	45.2	nt	nt
Cc1noc(C)c1CSc1nc2[nH]ncc2c(=O)n1-c1ccccc1	i	-5.51*	6.8	-40.8	i	i
O=C(Nc1cccc(F)c1)C1CCCN1C(=O)OCc1ccccc1 (stereo not given)	i	i	-2.3	-11.1	nt	nt
Cc1ccccc1OCC(=O)NCC(=O)N/N=C/c1ccc(Br)o1	i	i	-0.9	37.0	nt	nt
CN(C)C1=NCCN1CCCCc1ccccc1	i	i	nt	nt	nt	nt
O=C(NC1CCSc2ccccc21)c1cccc([N+](=O)[O-])c1 (stereo not given)	i	i	6.1	1.5	nt	nt
O=C(C1CCN(CCCc2ccccc2)CC1)N(CCc1ccccc1)Cc1ccccc1	i	-8.15*	2.5	27.2	23.1%*	3.46*
O=C(NCCN1CCOCC1)C1CCN(c2ncnc3c2sc2cccc(F)c23)CC1	i	i	-11.1	-3.9	nt	nt
CCC(C)(C)NC(=O)C(c1sccc1C)N(Cc1ccco1)C(=O)c1csnn1 (stereo not given)	i	i	-4.6	8.9	nt	nt
Oc1c(Br)cc(Br)cc1C=Nc1cccc2ncccc12	i	-8.23*	-1.7	-9.3	52.5%*	i
SMILES	CHT allo act	CHT inh	PolyA inhibitor	T cruzi inh	CHT inh conf	HEK293 CHT ctr
COc1ccc(-n2cnc3c(sc4nc(N5CCOCC5)c5c(c43)CCCC5)c2=O)cc1	i	i	1.2	10.8	nt	nt
CC1CCCCN1CCCNC(=O)c1nn(C)c2c1CSc1ccccc1-2 (stereo not given)	i	-7.56*	20.2	16.3	8.6%*	i
O=C(CSc1nnc(SCc2ccccc2)s1)N/N=C/c1ccc(C(=O)O)cc1	i	i	3.2	5.5	nt	nt
CC(=O)C1=C(O)C=C(c2ccco2)CC1c1ccco1 (stereo not given)	i	-5.05*	-12.8	0.3	i	i
CC(C)(C)n1ncc2c(=O)n(CC(=O)OCc3ccccc3)cnc21	i	-6.71*	-7.3	2.1	i	i
O=c1c2ccccc2[nH]c(=S)n1CCN1CCCCC1	i	-11.6*	-7.1	9.7	40.2%*	i
CCOC(=O)c1nc(S(C)(=O)=O)ncc1Cl	i	-6.31*	-32.2	21.4	47.3%*	i
CC12Cc3ccc4ccccc4c3C=C1C[N+](C)(C)C2 (stereo not given)	i	i	-6.0	-1.7	nt	nt
Cc1noc(/C=C/c2cccs2)c1S(=O)(=O)N1CCC(C(=O)NCCCN2CCC(C)CC2)CC1	i	-5.14*	7.6	9.5	i	i
CC(C)(C)OC(=O)NCCCCCc1nnc(SCC(N)=O)o1	i	-6.32*	3.7	-25.2	i	i
Cc1cccc(NC(=S)NC(=O)c2oc3ccccc3c2C)n1	i	i	-19.0	-9.9	nt	nt
CC(C)(C)[C@H]1CCC(=O)N([C@H](CN=[N+]=[N-])Cc2ccccc2)CC1	i	-5.15*	-13.2	19.1	i	i
O=C(COC(=O)c1ccc[n+]([O-])c1)Nc1c(Br)cc([N+](=O)[O-])cc1Br	i	i	7.6	26.2	nt	nt
O=S(=O)(NCc1csc(-c2cccs2)n1)c1ccc(Cl)cc1	i	-6.63*	-24.1	9.3	70.3%*	i
CCc1ccc(C(C)NC(=S)NC2CCCCC2)cc1 (stereo not given)	i	-8.09*	1.3	-3.8	48.6%*	i
Cc1ccc(C)c(Cn2nnc3c(=O)[nH]c(C4CCCN(C(=O)c5cccs5)C4)nc32)c1 (stereo not given)	i	i	-8.2	5.1	nt	nt
Cc1ccc(NC(=O)CSc2n[nH]c(-c3cccnc3)n2)c(Br)c1	i	i	16.0	-14.2	nt	nt
CCCn1c2ccc(C)cc2c2n[nH]c(=S)nc21	i	i	10.1	5.3	nt	nt
CCOC(=O)C1=C(C)N=c2s/c(=C\c3ccc(O)c([N+](=O)[O-])c3)c(=O)n2C1c1ccccc1OC (stereo not given)	i	i	-4.8	9.3	nt	nt
COc1ccc(CN(C(=O)c2ccc3c(c2)OCCO3)C(C(=O)NC2CCCCC2)c2ccc3ncccc3c2)cc1 (stereo not given)	i	-9.2*	7.9	22.7	16.3%*	i
Cc1cc(C)cc(OCC(O)CN2CCC(CN3C(=O)c4cccc5cccc(c45)C3=O)CC2)c1 (stereo not given)	i	-5.52*	-8.5	57.1*	57.6%*	i
COc1ccc(NC(=O)N2CCC(n3cnc4ccccc43)CC2)cc1	i	-5.81*	11.6	0.0	37.5%*	i
O=C1NC(=O)/C(=C/c2cccc3ccccc23)S1	i	-4.99*	-5.3	-1.4	62.2%*	i
COc1ccc(C(=O)O)cc1S(=O)(=O)Nc1ccccc1Cc1ccccc1	nt	nt	-7.5	-13.9	nt	nt
Oc1c(Br)cc(Br)cc1C=NCc1ccccc1	i	-9.85*	-57.6	-7.6	42.4%*	i
O=C(CCCOc1ccc(Cl)cc1)NCCc1ccccc1	i	i	3.6	-10.6	nt	nt
COc1ccccc1N1CCN(S(=O)(=O)c2ccc3c(c2)n(C)c(=O)n3C)CC1	i	i	6.7	6.6	nt	nt
